PostGolgi yeast = growth inhibition of a yeast mutant, post-Golgi transport screen. post-Golgi transport phenotypic cell assay. inhibition, % at 10 µM. actives 0.9% (n = 98,000). AID 739;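 note: yeast cells grown in 1536-well plates; yeast grown about 18 h at 30C before absorbance read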
Ecoli WT expand = growth inhibitors of E. coli BW25113 wild type; growth inhibition, % at 100 µM; actives 0.15% (n = 98,000); OD600 absorbance; AID 710;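 active = growth inhibition above about 50% at one test dose, limit read from the data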;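 note: growth measured after 20 h incubation at 37 °C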
PostGolgi ctrl = growth of the yeast control strain, post-Golgi counter-screen; efflux-deficient yeast background strain, growth absorbance A615, 16 h; inhibition, % at 10 µM; actives 5% (n = 98,000); AID 738
tolC growth inh = growth inhibitors of E. coli BW25113 tolC mutant; OD615; growth inhibition, % at 10 µM (by protocol); actives 2.2% (n = 65,000); AID 573;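 active = growth inhibition at or above a cutoff equal to the mean over every tested compound plus 3 SD, cut at about 60% in these data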;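 note: growth measured after 20 h incubation at 37 °C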
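Test system: tolC-deleted E. coli BW25113 | Medium: LB with kanamycin 50 µg/mL | Compound dosing: Single concentration, 10 µM final per compound | Schedule: 37 °C, 20 h exposure | Measured by: OD at 615 nm | Evaluation: Percent growth inhibition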
PLAP activator = activators of human placental alkaline phosphatase; purified PLAP enzyme, luminescent substrate read-out; stronger effect = higher value; P05187; activation fold at 20 µM; actives 1.2% (n = 96,000); in the data active = activation fold above about 2
HePTP inhibitor = inhibitors of human HePTP phosphatase. recombinant HePTP phosphatase activity, OD absorbance. inhibition, % at 20 µM. actives 0.64% (n = 110,000); in the data active = inhibition above about 50%;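 note: plate controls were vehicle for no effect and reference inhibitor for full effect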
Target sequence (P35236 whole entry, looked up): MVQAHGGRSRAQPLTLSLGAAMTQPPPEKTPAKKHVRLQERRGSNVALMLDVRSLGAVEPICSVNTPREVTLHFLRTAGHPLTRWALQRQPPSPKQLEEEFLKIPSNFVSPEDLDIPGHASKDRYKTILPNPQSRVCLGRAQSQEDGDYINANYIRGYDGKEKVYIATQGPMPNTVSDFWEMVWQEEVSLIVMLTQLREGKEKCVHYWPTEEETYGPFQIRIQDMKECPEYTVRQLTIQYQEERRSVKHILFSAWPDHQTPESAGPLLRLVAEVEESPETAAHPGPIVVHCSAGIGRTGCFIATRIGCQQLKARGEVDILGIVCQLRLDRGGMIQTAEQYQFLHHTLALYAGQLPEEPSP
Active calls of the source: *. Shown are actives, neighbours in structure and some others; about 5.5% of the full set was active somewhere. Cut-off read from the data, not from the text of the source, unless noted: active = inhibition above about 30%; inactive = the rest.

What do the screens show for `c1ccc(Cn2nnnc2C(c2cccs2)N2CCCCCC2)cc1` (stereo unspecified)?
PostGolgi yeast: 5; Ecoli WT expand: -24; PostGolgi ctrl: 24; tolC growth inh: 77*; HePTP inhibitor: -5

What do the screens show for `O=C(NC(=S)Nc1ccc(NC(=O)c2ccco2)c(Cl)c1)c1ccco1`?
HePTP inhibitor: -2

Results for COc1cc(-c2nnc(-c3ccco3)o2)ccc1OCc1ccccc1 ?
PostGolgi yeast: 5; Ecoli WT expand: -12; PostGolgi ctrl: 25; tolC growth inh: 96*; HePTP inhibitor: -2

How did CCOC(=O)C1CCCN(c2ncnc3c2oc2ccccc23)C1 (stereo unspecified) do in these assays?
PostGolgi yeast: 3; Ecoli WT expand: 2; PostGolgi ctrl: 33*; tolC growth inh: 18; PLAP activator: 1.2; HePTP inhibitor: -6

What do the screens show for `O=C(OCn1cncn1)c1ccc(Cl)cc1Cl`?
PostGolgi yeast: 3; Ecoli WT expand: 1; PostGolgi ctrl: -1; tolC growth inh: -3; PLAP activator: 1.3; HePTP inhibitor: 5

How did Cc1ccc(S(=O)(=O)Nc2cc(-c3cccc(C)c3)[nH]n2)cc1 do in these assays?
HePTP inhibitor: 8

Results for Cc1cc2c3c(c1)C1(SCC(=O)N1c1ccc(F)cc1)C(=O)N3C(C)(C)CC2C (stereo unspecified) ?
PostGolgi yeast: 11; Ecoli WT expand: 5; PostGolgi ctrl: 33*; PLAP activator: 1.7

How did Cc1onc(-c2ccccc2)c1C(=O)Nc1cc(C(F)(F)F)ccc1N1CCOCC1 do in these assays?
PostGolgi yeast: 2; Ecoli WT expand: -2; PostGolgi ctrl: 43*; tolC growth inh: 24; PLAP activator: 1.6; HePTP inhibitor: 5

Results for O=C(Nc1ccc(Cl)cc1)c1ccc(-n2cccn2)c([N+](=O)[O-])c1 ?
PostGolgi yeast: 12; Ecoli WT expand: -8; PostGolgi ctrl: 38*; PLAP activator: 1

How did CCc1ccc(NC(=O)CN(c2ccc3c(c2)OCO3)S(=O)(=O)c2c(C)noc2C)cc1 do in these assays?
PostGolgi yeast: -4; Ecoli WT expand: 0; PostGolgi ctrl: 29; tolC growth inh: -9; PLAP activator: 1; HePTP inhibitor: 1

Results for CSc1ccc(/C=C(/NC(=O)c2ccccc2)c2nc3ccccc3[nH]2)cc1 ?
HePTP inhibitor: 0

Results for Cc1ccc(C(=O)N2CCOCC2)cc1S(=O)(=O)Nc1cccc(C)c1C ?
PostGolgi yeast: 5; Ecoli WT expand: -1; PostGolgi ctrl: 1; tolC growth inh: -7; HePTP inhibitor: 10

Results for O=C(NN1C(=O)c2ccccc2C1=O)c1ccccc1O ?
HePTP inhibitor: 10

How did COc1ccc(NC(=O)CN(CCc2ccccc2)S(=O)(=O)c2ccccc2)c(OC)c1 do in these assays?
HePTP inhibitor: -2

What do the screens show for `COc1cccc(-n2c(C=C3C(=O)N(C(C)C)c4ccccc43)nc3ccccc3c2=O)c1`?
HePTP inhibitor: -26

Results for N#C/C(=C/c1ccc2c(c1)OCO2)C(=O)NCCc1c[nH]c2ccccc12 ?
PostGolgi yeast: 8; Ecoli WT expand: 1; PostGolgi ctrl: 36*; PLAP activator: 0.9

Results for COc1ccc(-c2nc(-c3cccs3)c(-c3cccs3)[nH]2)cc1OC ?
PostGolgi yeast: 17; Ecoli WT expand: -9; PostGolgi ctrl: 38*; PLAP activator: 1.6

Results for O=C(COc1ccc(Cl)cc1Br)NNC(=O)c1ccc(O)cc1 ?
HePTP inhibitor: 8

What do the screens show for `O=C(CN1CCN(S(=O)(=O)c2ccc(Cl)cc2)CC1)NC(=O)NC1CCCCC1`?
PostGolgi yeast: -12; Ecoli WT expand: -1; PostGolgi ctrl: 3; PLAP activator: 2*

Results for N#Cc1cc2c(nc1SCC(=O)Nc1ccc(S(N)(=O)=O)cc1)CCC2 ?
HePTP inhibitor: -5

What do the screens show for `CC(C)OC(=O)c1ccc(NC(=O)C(C(C)C)N2C(=O)c3ccccc3C2=O)cc1` (stereo unspecified)?
HePTP inhibitor: -6

Results for CCOc1ccc(-c2cc(C)n3nc(C(=O)Nc4ccc(C(C)=O)cc4)cc3n2)cc1 ?
HePTP inhibitor: 94*

What do the screens show for `COc1ccccc1OCCCCCc1c(C)n[nH]c1C`?
PostGolgi yeast: -13; Ecoli WT expand: 8; PostGolgi ctrl: 4; tolC growth inh: 34; PLAP activator: 1.4; HePTP inhibitor: 0

What do the screens show for `CC(C)n1c(Nc2ccccc2)nc2ccccc21`?
PostGolgi yeast: -1; Ecoli WT expand: 6; PostGolgi ctrl: 2; tolC growth inh: -3; PLAP activator: 1; HePTP inhibitor: 0

Results for CCCCCc1ccc(-c2ccc(=O)[nH]n2)cc1 ?
PostGolgi yeast: -6; Ecoli WT expand: -4; PostGolgi ctrl: 31*; tolC growth inh: 14; PLAP activator: 0.7; HePTP inhibitor: -2

Results for O=C(c1cc(-c2ccc(Cl)cc2)n(-c2ccc(Cl)cc2)n1)N1CCOCC1 ?
PostGolgi yeast: 9; Ecoli WT expand: -4; PostGolgi ctrl: 38*; PLAP activator: 1.5

What do the screens show for `O=[N+]([O-])c1nn(-c2ccc3c(c2)OCCO3)n(O)c1=Nc1ccc(Cl)cc1`?
PostGolgi yeast: 40*; Ecoli WT expand: -8; PostGolgi ctrl: 57*; PLAP activator: 0.8

How did O=C1c2ccccc2CCCC12N=NCC2c1cccc2ccccc12 (stereo unspecified) do in these assays?
PostGolgi yeast: 6; Ecoli WT expand: -18; PostGolgi ctrl: 33*; PLAP activator: 0.9

Results for COc1ccc2cc3cc(C(=O)NCCN4CCc5ccccc5C4)oc3nc2c1 ?
PostGolgi yeast: 6; Ecoli WT expand: 7; PostGolgi ctrl: 66*; tolC growth inh: 55; PLAP activator: 1.4; HePTP inhibitor: -4

Results for Cc1ccc(S(=O)(=O)N2CCN(C(=O)N(C)C)CC2)cc1C ?
PostGolgi yeast: -11; Ecoli WT expand: -5; PostGolgi ctrl: 0; tolC growth inh: 9; PLAP activator: 0.9; HePTP inhibitor: -1

How did CCCCOc1ccc(C(=O)NCc2ccccn2)cc1 do in these assays?
PostGolgi yeast: -4; Ecoli WT expand: 10; PostGolgi ctrl: 35*; tolC growth inh: 20; PLAP activator: 1.1; HePTP inhibitor: 5

What do the screens show for `Cc1cc(/C=N/NC(=O)c2ccccn2)c(C)n1-c1cccc(Cl)c1`?
HePTP inhibitor: 6

How did COc1ccc(C2c3c(-c4ccccc4O)n[nH]c3C(=O)N2CCc2ccc(OC)c(OC)c2)cc1 (stereo unspecified) do in these assays?
PostGolgi yeast: 13; Ecoli WT expand: -11; PostGolgi ctrl: 7; tolC growth inh: 59; PLAP activator: 2.8*; HePTP inhibitor: 16

What do the screens show for `CCN(CC(=O)N1CCCCCC1)S(=O)(=O)c1ccc(Cl)cc1`?
PostGolgi yeast: 17; Ecoli WT expand: 1; PostGolgi ctrl: 8; tolC growth inh: -2; PLAP activator: 1.1; HePTP inhibitor: 11

How did O=C(N/N=C\c1ccccc1Br)c1cnccn1 do in these assays?
HePTP inhibitor: 8

What do the screens show for `COc1cc(NC(=O)c2ccc(C)c([N+](=O)[O-])c2)ccc1NC(=O)c1ccco1`?
HePTP inhibitor: 5

How did Nc1n[nH]c(N)c1N=Nc1ccccc1F do in these assays?
HePTP inhibitor: 103*

What do the screens show for `CCCCn1c(NC(=O)c2ccc(F)cc2)c(C#N)c2nc3ccccc3nc21`?
tolC growth inh: 88*; HePTP inhibitor: 12
